Only some compounds are listed: those with a hit (about 4.7% of all), similar ones and a draw of the others.
MPTP inh – permeability transition pore inhibition; isolated mouse mitochondria, Ca2+ swelling absorbance, 30 min; inhibition, % at 10 µM; actives 1.4% (n = 360,000);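 active = inhibition of 50% or more, scaled per plate between neutral and stimulator controls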;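 also: 0% = DMSO wells given calcium and 100% = 1 mM EGTA wells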
MT1-MMP act inh – MT1-MMP (human) activation inhibition | P50281 | actives 0.061% (n = 360,000) | GFP/RFP ratio change, % at 20 µM | HT1080 RFP-PRO-GFP cells, GFP/RFP ratio fluorescence, overnight; percent of plate control window, DMSO zero;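 active = GFP/RFP ratio change of at least 30% with cell ATP level not reduced by more than half and red fluorescence within 50% of control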
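Compound: 20 µM single dose, 1% DMSO / System: HT1080 RFP-PRO-GFP cells / Controls: DMSO and RFP-L50D-GFP cell wells / Read-out basis: GFP/RFP fluorescence ratio / Schedule: overnight compound exposure at 37 °C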
ADAM10 inh – inhibits human ADAM10; recombinant ADAM10, EDANS/DABCYL FRET peptide cleavage, 3 h; inhibition, % at 7 µM; actives 0.62% (n = 370,000); AID 720582;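 active = inhibition above a per-campaign cutoff equal to the mean of compounds falling between control-based bounds plus 3 SD, cut at about 20% in these data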;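 also: 0% = DMSO wells while the 100% control is not disclosed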
ADAM17 inh – inhibits human ADAM17; inhibition, % at 6.95 µM; AID 720648; actives 0.83% (n = 370,000); P78536; recombinant ADAM17, EDANS/DABCYL FRET peptide cleavage;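 active = inhibition above the mean of compounds lying between control limits plus 3 SD, set per campaign, cut at about 8.5% in these data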;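 also: 0% = DMSO-only wells as the low control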
Target sequence (P78536 215-824 limits assumed): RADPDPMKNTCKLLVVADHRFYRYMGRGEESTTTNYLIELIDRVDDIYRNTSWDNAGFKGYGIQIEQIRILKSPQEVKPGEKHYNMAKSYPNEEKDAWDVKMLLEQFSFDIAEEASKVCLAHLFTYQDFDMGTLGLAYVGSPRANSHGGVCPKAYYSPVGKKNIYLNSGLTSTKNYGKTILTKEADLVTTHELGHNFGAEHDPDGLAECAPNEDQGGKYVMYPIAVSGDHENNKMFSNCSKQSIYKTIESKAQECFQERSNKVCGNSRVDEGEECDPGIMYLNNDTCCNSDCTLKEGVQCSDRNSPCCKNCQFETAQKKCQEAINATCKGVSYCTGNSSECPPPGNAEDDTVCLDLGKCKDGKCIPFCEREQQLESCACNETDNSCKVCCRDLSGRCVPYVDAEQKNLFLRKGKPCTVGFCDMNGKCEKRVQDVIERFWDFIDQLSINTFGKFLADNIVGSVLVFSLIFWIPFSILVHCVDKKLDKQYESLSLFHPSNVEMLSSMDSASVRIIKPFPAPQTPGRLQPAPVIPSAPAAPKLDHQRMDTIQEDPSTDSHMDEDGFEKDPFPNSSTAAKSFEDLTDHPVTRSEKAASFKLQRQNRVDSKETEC
NR3A LBD binder – modulators (binders) of human NR3A ligand-binding domain; NR3A LBD differential scanning fluorimetry, Tm shift; 0% = protein alone, 100% = glycine-bound protein; Tm shift relative to glycine control, % at 25 µM; actives 2.5% (n = 340,000); AID 1259313;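 active = melting temperature shift of at least 10% of the positive control shift, at one fixed dose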
SKN-1 block – inhibitors of C. elegans SKN-1 | actives 0.49% (n = 360,000) | inhibition, % at 21.8 µM | C. elegans VP596 Pgst-4::GFP/RFP ratio, acrylamide-induced, 24 h;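 active = interference check ratio from 0.5 to 1.5 plus GFP to RFP signal ratio inhibition reaching or exceeding a fixed threshold, cut at about 30% in these data, passing the limit was not always enough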
MPTP counter – membrane potential counter-screen of mitochondrial pore inhibitors; isolated mitochondria, Rhodamine 123 fluorescence; actives 78% (n = 5,000); AID 624504; inhibition, % at 10 µM; shares compounds with MPTP inh; in the data active = inhibition above about 22%;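 also: 0% = DMSO vehicle and 100% = positive control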
MPTP abs DR – MPTP inhibition, dose response swelling confirmation | actives 58% (n = 780) | shares compounds with MPTP inh | isolated mitochondria swelling, absorbance | IC50, µM; in the data active = IC50 below about 20 µM
MPTP cs DR – counter-screen for mitochondrial permeability transition pore inhibitors, dose response; shares compounds with MPTP inh; isolated mitochondria counterscreen, fluorescence read-out; IC50, µM; actives 49% (n = 780); in the data active = IC50 below about 80 µM
Active calls of the source: *; i = inactive; . = no result given.

SMILES	MPTP inh	MT1-MMP act inh	ADAM10 inh	ADAM17 inh	NR3A LBD binder	SKN-1 block	MPTP counter	others
CCCCCCCCC[n+]1cccc2c3ccccc3ccc21	89*	-47	.	.	-1	15	117*
COc1ccc(S(=O)(=O)NNC(=O)C2Cc3c(ccc4ccccc34)O2)cc1 (configuration not stated)	80*	4	-8	-3	-1	4	54*
Cc1sc2ncnc(SCC(=O)NC(C)C(C)C)c2c1C (configuration not stated)	-1	-5	-8	-1	1	-10	.
O=C(Nc1cccc(Cl)c1)Nc1ccc2c(c1)OCO2	100*	2	16	5	33*	20	85*
CCNC(=S)NNC(=O)CSc1nc2ccccc2[nH]1	0	2	-1	-5	1	-9	.
CC1=NN(c2ccc(Cl)cc2)C(=O)C1C(c1ccccc1O)c1c(C)[nH]n(-c2ccc(Cl)cc2)c1=O (configuration not stated)	88*	4	.	.	255*	4	24*
COc1ccccc1NC(=O)CN1CCC(c2nc3ccccc3[nH]2)CC1	0	-3	-2	-1	-2	-1	.
CCN(CC)c1ccc(/C=N/NS(=O)(=O)c2ccc(C)c([N+](=O)[O-])c2)cc1	2	-1	-5	1	7	9	.
CCOc1ccc(CCNC(=O)c2[nH]c(C)c(C(C)=O)c2CC)cc1OCC	3	7	0	-4	0	-3	.
C=CCC1(CC=C)CCCN1C(=O)c1cc(COc2ccc(C)nc2)on1	99*	2	3	0	2	4	90*
NC(=O)Cn1cnc2c(nnn2-c2ccc(F)cc2)c1=O	0	-2	2	-3	.	3	.
O=C(O)C(=Cc1cc2c(cc1[N+](=O)[O-])OCO2)c1cc2c(cc1Br)OCO2	0	0	-13	-5	-1	14	.
CCCCN1/C(=C/c2ccc3ccccc3[n+]2CC)Sc2ccccc21	94*	-151	.	.	1	36*	104*
COc1cc2c(cc1OC)-c1cc(Nc3cccc(F)c3)nc(=O)n1CC2	0	5	-15	-1	-2	11	.
CCCCOCCCNc1ncnc2c1[nH]c1ccccc12	92*	8	-175	-54	-7	-7	93*
CN1/C(=C\C(=O)CSc2nnc(N)s2)C(C)(C)c2ccccc21	6	7	-13	-9	1	14	.
COc1ccccc1NC(=O)c1ccc([N+](=O)[O-])cc1[N+](=O)[O-]	0	18	-7	-8	-3	-5	.
CCOC(=O)N1CCN(S(=O)(=O)c2ccc(C(=O)N(CCCN(C)C)c3nc4c(F)cc(F)cc4s3)cc2)CC1	51*	2	-6	-3	4	9	-9	MPTP abs DR=19*;MPTP cs DR=>80
CC1(C)CC(=O)C2=C(C1)NC1=C(C(=O)c3ccccc31)C2c1cc([N+](=O)[O-])ccc1O (configuration not stated)	94*	8	9	1	0	5	57*
CC(C)(C)c1ccc(OCC(=O)Nc2ccncc2)c(Br)c1	108*	1	19	3	-1	2	88*
Cc1ccc(OCC(=O)Oc2ccc(C(C)C)cc2)cc1	-2	1	2	1	0	3	.
COc1ccc(OCC(=O)NNC(=O)CCc2ccccc2)cc1	-2	7	4	1	-1	-1	.
COc1cc(-c2cc(N3C(=O)Nc4ccccc4N3O)n[nH]2)cc(OC)c1OC	0	8	0	-1	-3	-15	.
Cc1ccc(C)c(N2CCN(C(=O)CCC(=O)Nc3nnc(CC(C)C)s3)CC2)c1	-2	5	8	-4	-1	-5	.
Cc1cccc(N2C(=O)c3cccc4c(N)ccc(c34)C2=O)c1	0	-167	-23	-9	-7	-121	.
SMILES	MPTP inh	MT1-MMP act inh	ADAM10 inh	ADAM17 inh	NR3A LBD binder	SKN-1 block	MPTP counter	others
c1ccc(CCn2nnnc2CN2CCc3ccccc32)cc1	-1	-5	-4	-6	-2	11	.
COC(=O)c1scc(C#N)c1N/N=C(\C#N)S(=O)(=O)c1ccc(Cl)cc1	67*	8	8	0	5	6	84*
O=C(Nc1ccc2c(c1)OCO2)c1cnc(Cl)c(Cl)c1	1	1	-13	-1	0	-4	.
COc1ccc([C@H]2C[C@H](O)[C@@H](n3cc(-c4ccc(F)cc4)nn3)CN2C(=O)c2cccs2)cc1	-1	2	-1	0	.	-6	.
O=C1NN(c2ccc(Cl)cc2)C(=O)/C1=C\c1ccc(-c2cccc(C(=O)O)c2)o1	3	-7	-14	-5	-4	0	.
CC(=O)c1c(C)[nH]c(C(=O)OCCCCN2C(=O)c3ccccc3C2=O)c1C	103*	1	5	0	3	-5	91*
CN(Cc1cc(Cl)cc(Cl)c1O)Cc1c(O)ccc2ccccc12	89*	4	-41	-13	10	8	85*
O=NN(CCc1ccncc1)c1ccc(OCc2ccccc2)cc1	93*	-10	1	-3	2	2	89*
COc1ccc(Nc2sc(C(=O)c3ccc(Cl)cc3)c(N)c2C(=O)Nc2ccccc2OC)cc1	68*	8	-1	0	1	16	75*
Cn1c(=O)oc2cc(S(=O)(=O)N3CCN(c4ccccc4)CC3)ccc21	2	-31	6	3	2	3	.
COc1ccc(NC(=O)Nc2cccc3c2O[C@H](CN(C)C(=O)Nc2ccc(C(F)(F)F)cc2)[C@@H](C)CN([C@H](C)CO)C3=O)cc1	0	3	.	.	0	7	.
Cc1cc(C)cc(C(=O)N(C)C2CCCN(Cc3ccccc3F)C2)c1 (configuration not stated)	2	1	16	0	-1	-18	.
O=C(Cn1nc(C(F)F)cc1C(F)F)NNC(=S)Nc1ccc(F)cc1	0	-2	0	1	2	-10	.
Cn1cc(NC(=O)Nc2ccc(C(F)(F)F)cc2)c(C(F)(F)F)n1	66*	-1	16	1	-4	7	86*
S=C(NCc1cccnc1)Nc1ccc(Oc2ccc(Cl)cc2)cc1	80*	-2	5	0	5	-11	66*
O=C(c1ccc(F)cc1)N1C2CCC1CC(O)(c1ccccc1F)C2 (configuration not stated)	0	-2	-8	3	-5	-1	.
CC(=O)c1ccc(N2CCN(S(=O)(=O)c3ccc4c(c3)CC(C)N4C(=O)C3CC3)CC2)cc1 (configuration not stated)	97*	1	1	-4	0	-11	108*
Cc1cc(=O)[nH]c(SCC(=O)/C=C2\N(C)c3ccccc3C2(C)C)n1	89*	56	-6	-3	-6	66	53*

Bioassay records: PubChem, several laboratories
